This test concerns E. coli V66 + mutant T4 phage, OD growth. Description: OD loss of phage-infected RecBCD+ E. coli – absorbance, round 2, counter-screen for AddAB inhibitor project, dose response (AID 651944). The method in brief: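 Assay system: recBCD+ Escherichia coli strain V66 challenged with mutant T4 phage | Medium: Cation-adjusted Mueller Hinton broth with 0.1% glycerol | Compound dosing: 10 doses, 1:3 steps, from 118.6 µM | Incubation: Compound preincubation 60 min, then phage 18 h, 37 °C | Detection: Absorbance at 600 nm | Evaluation: IC50 from four-parameter curve fit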

The source made the active and inactive calls.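 Rule for the calls: active = IC50 at or below 10 µM; inactive = IC50 above 10 µM.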

Take `CCn1cc(C(=O)O)c(=O)c2cnc(N3CCN(C(=S)NCc4ccccc4)CC3)nc21`: the IC50 was > 119 µM (inactive).

In the case of `CCn1cc(C(=O)O)c(=O)c2cnc(N3CCN(C(=S)Nc4cccc(C(F)(F)F)c4)CC3)nc21`, the IC50 was 77.8 µM (inactive).

With `CCn1cc(C(=O)O)c(=O)c2cnc(N3CCN(C(=S)NC(=O)c4cccc(C)c4)CC3)nc21`, the IC50 is > 39.5 µM (inactive).

As for `CCn1cc(C(=O)O)c(=O)c2cnc(N3CCN(C(=S)Nc4ccccc4OC)CC3)nc21`, the IC50 was > 119 µM (inactive).

Consider `CCn1cc(C(=O)O)c(=O)c2cnc(N3CCN(C(=S)Nc4ccc(Cl)cc4)CC3)nc21`, for which the IC50 was 80.9 µM (inactive).

As for `CCn1cc(C(=O)O)c(=O)c2cnc(N3CCN(C(=S)Nc4ccccc4F)CC3)nc21`, the IC50 was > 119 µM (inactive).

(Values after PubChem BioAssay AID651944 (The Scripps Research Institute Molecular Screening Center, 2012).)
